Our source for the inhibition, Activity and AC50 values is ChEMBL document CHEMBL3817796, “Discovery of Novel 15-Lipoxygenase Activators To Shift the Human Arachidonic Acid Metabolic Network toward Inflammation Resolution” (J Med Chem, 2016).

Active and inactive are the calls of the source. The rule behind the calls is not given here.

Broadly, the inhibition is the share of the control response that was lost under treatment. Broadly, the AC50 is the concentration at which the activity in the assay is half-maximal.

The target in assay [1] is T1, Prostaglandin G/H synthase 2 (Homo sapiens) (UniProt P35354).
T1 sequence (whole entry): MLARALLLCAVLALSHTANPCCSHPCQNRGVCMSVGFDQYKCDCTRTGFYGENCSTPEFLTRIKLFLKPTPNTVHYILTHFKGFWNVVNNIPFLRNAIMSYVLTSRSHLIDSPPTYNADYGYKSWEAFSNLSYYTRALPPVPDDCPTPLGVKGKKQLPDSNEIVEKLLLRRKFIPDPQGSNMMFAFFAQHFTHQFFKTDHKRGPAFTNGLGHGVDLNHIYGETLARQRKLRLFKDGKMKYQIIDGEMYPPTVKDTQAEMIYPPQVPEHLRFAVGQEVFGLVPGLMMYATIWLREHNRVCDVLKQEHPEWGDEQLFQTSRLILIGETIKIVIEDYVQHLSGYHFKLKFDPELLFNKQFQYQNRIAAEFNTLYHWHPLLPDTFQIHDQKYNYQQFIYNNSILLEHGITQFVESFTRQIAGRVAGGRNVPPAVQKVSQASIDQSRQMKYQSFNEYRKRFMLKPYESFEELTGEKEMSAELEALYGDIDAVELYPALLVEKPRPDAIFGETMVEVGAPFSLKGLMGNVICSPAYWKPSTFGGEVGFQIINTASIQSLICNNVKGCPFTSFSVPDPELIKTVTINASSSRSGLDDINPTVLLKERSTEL
Nature of the assay: Inhibition of COX2 (unknown origin) assessed as reduction in PGG2 to PGH2 conversion by measuring N,N,N',N'-tetramethyl-p-phenylenediamine oxidation at 100 uM by spectrophotometry.

The next assay has as its system Blood. Nature of the assay: Reduction in LTB4 in production in human whole blood at 100 uM pre-incubated for 20 mins before stimulation with LPS and A23187 for 120 mins by LC-MS/MS method. Further details: scale not given: the % may be the effect or the level left. In kind it is functional. An outline of the steps:
(§1)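 Human blood preincubated 20 min at 37 °C with DMSO vehicle or compound in DMSO. LPS added at 100 μg/mL for 24 h at 37 °C, then A23187 at 20 μg/mL final. Samples frozen in liquid nitrogen at time points, lysed by freeze–thaw, with PGB2 internal standard. Analysed by C18 LC-MRM MS, negative ion. Change = control-normalized concentration minus 1, ×100%; 120 min value from AUC.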

Assay [2] has as its target T2, Polyunsaturated fatty acid lipoxygenase ALOX15 (Homo sapiens) (UniProt P16050).
T2 sequence (whole entry): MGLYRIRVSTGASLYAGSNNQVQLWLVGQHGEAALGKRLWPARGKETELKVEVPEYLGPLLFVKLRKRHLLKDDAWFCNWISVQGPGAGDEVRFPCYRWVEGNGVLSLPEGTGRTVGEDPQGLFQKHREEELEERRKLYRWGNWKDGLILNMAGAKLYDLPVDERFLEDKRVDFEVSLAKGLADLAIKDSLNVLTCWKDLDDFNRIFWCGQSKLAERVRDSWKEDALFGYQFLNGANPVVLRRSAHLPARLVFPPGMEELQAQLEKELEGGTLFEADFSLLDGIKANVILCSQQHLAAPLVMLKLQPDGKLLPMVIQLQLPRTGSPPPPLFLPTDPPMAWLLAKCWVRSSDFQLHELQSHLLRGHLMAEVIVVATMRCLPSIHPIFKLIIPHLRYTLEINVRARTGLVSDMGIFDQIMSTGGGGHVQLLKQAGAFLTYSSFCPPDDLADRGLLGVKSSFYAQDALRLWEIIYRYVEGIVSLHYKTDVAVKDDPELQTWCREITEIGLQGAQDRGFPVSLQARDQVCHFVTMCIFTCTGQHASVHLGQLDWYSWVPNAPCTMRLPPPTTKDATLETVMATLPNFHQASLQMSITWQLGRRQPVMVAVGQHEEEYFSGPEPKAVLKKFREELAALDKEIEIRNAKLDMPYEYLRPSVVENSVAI
Nature of the assay: Activation of 15-LOX in human whole blood assessed as reduction in PGE2 production at 100 uM pre-incubated for 20 mins before stimulation with LPS and A23187 for 120 mins in presence of 2 uM 5-LOX inhibitor Zileuton by LC-MS/MS method. In kind it is tissue-based. An outline of the steps:
as §1

Assay [3] has as its target T2, Polyunsaturated fatty acid lipoxygenase ALOX15 (Homo sapiens). Nature of the assay: Activation of 15-LOX in human whole blood assessed as 5-HETE production at 100 uM pre-incubated for 20 mins before stimulation with LPS and A23187 for 120 mins in presence of 2 uM 5-LOX inhibitor Zileuton by LC-MS/MS method. In kind it is tissue-based. The essentials:
as §1

Assay [4] concerns the target T3, Polyunsaturated fatty acid lipoxygenase ALOX15 (Homo sapiens, UniProt P16050).
T3 sequence (P16050 whole entry): T2 sequence (whole entry)
Nature of the assay: Activation of wild-type His6-tagged human 15-LOX expressed in Escherichia coli Rosetta DE3 assessed as 15-HpETE formation pre-incubated for 1 min before arachidonic acid substrate addition by cell free assay.

Assay [5] deals with T4, Leukotriene A-4 hydrolase (Homo sapiens) (UniProt P09960).
T4 sequence (whole entry): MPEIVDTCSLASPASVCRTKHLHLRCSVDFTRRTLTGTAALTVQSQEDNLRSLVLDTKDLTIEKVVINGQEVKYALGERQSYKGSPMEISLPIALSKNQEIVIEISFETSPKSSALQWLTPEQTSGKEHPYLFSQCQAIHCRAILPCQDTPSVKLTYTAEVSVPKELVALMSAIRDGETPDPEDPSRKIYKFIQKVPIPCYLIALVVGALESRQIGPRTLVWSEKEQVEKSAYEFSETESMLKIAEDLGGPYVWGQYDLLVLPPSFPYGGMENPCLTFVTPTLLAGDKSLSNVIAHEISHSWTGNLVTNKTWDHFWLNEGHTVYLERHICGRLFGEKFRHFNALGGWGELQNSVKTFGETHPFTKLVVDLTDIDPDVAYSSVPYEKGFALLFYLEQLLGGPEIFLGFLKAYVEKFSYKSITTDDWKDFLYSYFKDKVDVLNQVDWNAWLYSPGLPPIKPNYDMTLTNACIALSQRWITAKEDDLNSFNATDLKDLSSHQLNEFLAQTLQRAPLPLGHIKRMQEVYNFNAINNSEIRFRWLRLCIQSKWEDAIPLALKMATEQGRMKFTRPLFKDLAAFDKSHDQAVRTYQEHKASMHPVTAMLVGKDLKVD
Nature of the assay: Activation of LTA4H hydrolase activity (unknown origin) assessed as LTB4 formation at 100 uM by enzyme linked immunosorbent assay. The essentials:
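LTA4H hydrolase activity read as LTB4 formation by ELISA. Compound handled as in the 15-LOX assay.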

In assay [6] the target is T2, Polyunsaturated fatty acid lipoxygenase ALOX15 (Homo sapiens). Nature of the assay: Activation of 15-LOX in human whole blood assessed as increase in 13-HODE production at 100 uM pre-incubated for 20 mins before stimulation with LPS and A23187 for 120 mins by LC-MS/MS method. In kind it is tissue-based. An outline of the steps:
as §1

Assay [7] shares this target. Nature of the assay: Activation of 15-LOX in human whole blood assessed as increase in 15-HETE production at 100 uM pre-incubated for 20 mins before stimulation with LPS and A23187 for 120 mins in presence of 0.16 to 20 uM 5-LOX inhibitor Zileuton by LC-MS/MS method. It is filed as tissue-based. The essentials:
as §1

Take `CN1CCN(CC(=O)N2N=C3/C(=C/c4ccccc4)CCCC3C2c2ccccc2)CC1` (stereo not drawn): the inhibition in assay [1] was less than 5%. In addition, the Activity in the assay on Blood is 52%; in assay [3] it was 59%; in assay [5] it was less than 5%; in assay [6], 95%. For the same molecule, the outcome in assay [2] and in assay [7] was Active. Moreover, the AC50 in assay [4] was found to be 6.8 µM.
